Measured values reported in ChEMBL document CHEMBL1781927, “Highly selective c-Jun N-terminal kinase (JNK) 3 inhibitors with in vitro CNS-like pharmacokinetic properties II. Central core replacement” (Bioorg Med Chem Lett, 2011).
Values after ≈ are worked out from the molar mass of the structure shown. Each block holds one compound with its values, some of them ahead of it.

Legend:
[1] = Oxidative metabolic stability in human liver microsomes assessed as compound remaining after 30 mins; type: ADME, Microsome; conditions: read-out: Stability
Procedure, shortened: (§1)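 Liver microsomes, mouse or human, were incubated with the compound for 30 min under oxidative conditions. The read-out is the percent of parent compound remaining.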

[2] = Oxidative metabolic stability in mouse liver microsomes assessed as compound remaining after 30 mins; type: ADME, Microsome; conditions: read-out: Stability; procedure, shortened: as §1
[3] = Metabolic stability in mouse liver microsomes assessed as compound remaining after 60 mins in presence of UDPGA; type: ADME, Microsome; conditions: read-out: Stability
[4] = Metabolic stability in human liver microsomes assessed as compound remaining after 60 mins in presence of UDPGA; type: ADME, Microsome; conditions: read-out: Stability
[5] = Apparent permeability from apical to basolateral side in MDCK2 cells at 5 uM after 120 mins; type: ADME, cell-based, Canis lupus familiaris, MDCK-II; conditions: dog, MDCK
[6] = target: T1, Mitogen-activated protein kinase 10 (Homo sapiens, UniProt P53779); experiment: Inhibition of JNK3 by TR-FRET assay
T1 sequence (P53779 whole entry): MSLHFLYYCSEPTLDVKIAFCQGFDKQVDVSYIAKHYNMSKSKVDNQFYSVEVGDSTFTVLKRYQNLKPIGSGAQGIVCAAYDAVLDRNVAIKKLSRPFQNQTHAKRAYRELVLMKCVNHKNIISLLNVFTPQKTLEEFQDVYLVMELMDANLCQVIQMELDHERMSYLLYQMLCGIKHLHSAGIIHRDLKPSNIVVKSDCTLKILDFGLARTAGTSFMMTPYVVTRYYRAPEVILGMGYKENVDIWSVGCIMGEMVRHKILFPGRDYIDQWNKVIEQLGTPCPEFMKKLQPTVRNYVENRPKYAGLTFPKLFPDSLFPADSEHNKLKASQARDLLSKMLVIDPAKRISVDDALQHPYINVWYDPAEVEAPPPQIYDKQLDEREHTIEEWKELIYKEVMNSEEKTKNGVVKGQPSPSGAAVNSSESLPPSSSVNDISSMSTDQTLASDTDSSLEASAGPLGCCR
Procedure, shortened: (§2)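 IC50s were determined at a single fixed ATP concentration, and each value is the mean of at least three independent experiments.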

[7] = target: Mitogen-activated protein kinase 9 (Homo sapiens, UniProt P45984); experiment: Inhibition of JNK2 by TR-FRET assay; procedure, shortened: as §2
Sequence of Mitogen-activated protein kinase 9 (P45984 whole entry): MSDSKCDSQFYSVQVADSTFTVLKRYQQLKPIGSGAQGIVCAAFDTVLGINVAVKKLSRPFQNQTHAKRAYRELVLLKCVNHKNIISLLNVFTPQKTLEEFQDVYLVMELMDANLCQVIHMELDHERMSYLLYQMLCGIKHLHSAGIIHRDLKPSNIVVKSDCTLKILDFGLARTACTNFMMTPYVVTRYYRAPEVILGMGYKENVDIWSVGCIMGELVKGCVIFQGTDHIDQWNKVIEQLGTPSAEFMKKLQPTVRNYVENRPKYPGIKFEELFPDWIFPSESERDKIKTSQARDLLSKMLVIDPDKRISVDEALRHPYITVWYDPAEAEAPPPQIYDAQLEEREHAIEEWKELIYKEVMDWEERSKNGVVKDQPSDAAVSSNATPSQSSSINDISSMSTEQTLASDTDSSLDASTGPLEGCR

[8] = Solubility of the compound; type: physicochemical
[9] = target: Mitogen-activated protein kinase 8 (Homo sapiens, UniProt P45983); experiment: Inhibition of JNK1 by TR-FRET assay; procedure, shortened: as §2
Sequence of Mitogen-activated protein kinase 8 (P45983 whole entry): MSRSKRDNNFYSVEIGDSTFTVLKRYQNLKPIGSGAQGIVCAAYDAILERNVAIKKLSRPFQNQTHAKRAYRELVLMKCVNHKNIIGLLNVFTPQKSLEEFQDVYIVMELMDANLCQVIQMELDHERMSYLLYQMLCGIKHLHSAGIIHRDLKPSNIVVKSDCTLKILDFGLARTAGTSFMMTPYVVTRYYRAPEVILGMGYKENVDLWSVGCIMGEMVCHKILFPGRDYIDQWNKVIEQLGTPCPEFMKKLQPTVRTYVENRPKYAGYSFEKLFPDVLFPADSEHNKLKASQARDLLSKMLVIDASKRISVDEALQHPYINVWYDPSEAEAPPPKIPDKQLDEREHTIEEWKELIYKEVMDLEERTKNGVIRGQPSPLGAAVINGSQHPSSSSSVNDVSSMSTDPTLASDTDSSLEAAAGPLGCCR

[10] = Selectivity ratio of IC50 for JNK1 to IC50 for JNK3
[11] = Efflux ratio, permeability from apical to basolateral side to basolateral to apical side in MDR1 expressing MDCK2 cells at 5 uM after 120 mins; type: ADME, cell-based, Canis lupus familiaris; conditions: dog, mdck-ii, 2 h
[12] = target: Dual specificity protein kinase CLK1 (Homo sapiens) (UniProt P49759); experiment: Inhibition of CLK1 at 10 uM
Sequence of Dual specificity protein kinase CLK1 (Homo sapiens) (P49759 whole entry, looked up): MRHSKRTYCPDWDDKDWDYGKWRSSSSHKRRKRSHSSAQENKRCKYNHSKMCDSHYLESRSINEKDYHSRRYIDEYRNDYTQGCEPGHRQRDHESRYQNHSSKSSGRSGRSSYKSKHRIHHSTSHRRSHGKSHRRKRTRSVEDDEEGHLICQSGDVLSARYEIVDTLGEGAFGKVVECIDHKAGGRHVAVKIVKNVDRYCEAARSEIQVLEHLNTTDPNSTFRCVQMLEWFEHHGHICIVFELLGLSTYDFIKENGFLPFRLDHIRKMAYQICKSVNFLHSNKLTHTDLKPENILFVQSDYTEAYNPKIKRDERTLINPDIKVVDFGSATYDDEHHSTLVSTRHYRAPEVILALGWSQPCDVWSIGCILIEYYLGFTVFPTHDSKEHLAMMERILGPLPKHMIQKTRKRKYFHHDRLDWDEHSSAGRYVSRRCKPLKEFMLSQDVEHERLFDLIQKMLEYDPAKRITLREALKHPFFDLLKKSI

[13] = target: Dual specificity protein kinase TTK (Homo sapiens) (UniProt P33981); experiment: Inhibition of TTK at 10 uM
[14] = target: Cyclin-dependent kinase 2/cyclin A (Homo sapiens) (UniProt P24941+P20248+P78396); experiment: Inhibition of CDK2/cyclin A at 10 uM; type: protein-complex assay
[15] = target: Tyrosine-protein kinase SYK (Homo sapiens) (UniProt P43405); experiment: Inhibition of SYK at 10 uM
[16] = target: Tyrosine-protein kinase Lck (Homo sapiens) (UniProt P06239); experiment: Inhibition of LCK at 10 uM
[17] = target: Receptor-interacting serine/threonine-protein kinase 2 (Homo sapiens) (UniProt O43353); experiment: Inhibition of RIPK2 at 10 uM
[18] = target: Serine/threonine-protein kinase PLK2 (Homo sapiens) (UniProt Q9NYY3); experiment: Inhibition of PLK2 at 10 uM
[19] = target: Cyclin-dependent kinase 5/CDK5 activator 1 (Homo sapiens) (UniProt Q00535+Q15078); experiment: Inhibition of CDK5/p25 at 10 uM; type: protein-complex assay
[20] = target: Receptor tyrosine-protein kinase erbB-4 (Homo sapiens) (UniProt Q15303); experiment: Inhibition of ERBB4 at 10 uM
[21] = target: Serine/threonine-protein kinase Chk1 (Homo sapiens) (UniProt O14757); experiment: Inhibition of CHEK1 at 10 uM
[22] = target: Cyclin-dependent kinase 1/cyclin B1 (Homo sapiens) (UniProt P06493+P14635); experiment: Inhibition of CDK1/cyclin B at 10 uM; type: protein-complex assay
[23] = target: Proto-oncogene tyrosine-protein kinase receptor Ret (Homo sapiens) (UniProt P07949); experiment: Inhibition of RET at 10 uM
Sequence of Proto-oncogene tyrosine-protein kinase receptor Ret (Homo sapiens) (P07949 whole entry): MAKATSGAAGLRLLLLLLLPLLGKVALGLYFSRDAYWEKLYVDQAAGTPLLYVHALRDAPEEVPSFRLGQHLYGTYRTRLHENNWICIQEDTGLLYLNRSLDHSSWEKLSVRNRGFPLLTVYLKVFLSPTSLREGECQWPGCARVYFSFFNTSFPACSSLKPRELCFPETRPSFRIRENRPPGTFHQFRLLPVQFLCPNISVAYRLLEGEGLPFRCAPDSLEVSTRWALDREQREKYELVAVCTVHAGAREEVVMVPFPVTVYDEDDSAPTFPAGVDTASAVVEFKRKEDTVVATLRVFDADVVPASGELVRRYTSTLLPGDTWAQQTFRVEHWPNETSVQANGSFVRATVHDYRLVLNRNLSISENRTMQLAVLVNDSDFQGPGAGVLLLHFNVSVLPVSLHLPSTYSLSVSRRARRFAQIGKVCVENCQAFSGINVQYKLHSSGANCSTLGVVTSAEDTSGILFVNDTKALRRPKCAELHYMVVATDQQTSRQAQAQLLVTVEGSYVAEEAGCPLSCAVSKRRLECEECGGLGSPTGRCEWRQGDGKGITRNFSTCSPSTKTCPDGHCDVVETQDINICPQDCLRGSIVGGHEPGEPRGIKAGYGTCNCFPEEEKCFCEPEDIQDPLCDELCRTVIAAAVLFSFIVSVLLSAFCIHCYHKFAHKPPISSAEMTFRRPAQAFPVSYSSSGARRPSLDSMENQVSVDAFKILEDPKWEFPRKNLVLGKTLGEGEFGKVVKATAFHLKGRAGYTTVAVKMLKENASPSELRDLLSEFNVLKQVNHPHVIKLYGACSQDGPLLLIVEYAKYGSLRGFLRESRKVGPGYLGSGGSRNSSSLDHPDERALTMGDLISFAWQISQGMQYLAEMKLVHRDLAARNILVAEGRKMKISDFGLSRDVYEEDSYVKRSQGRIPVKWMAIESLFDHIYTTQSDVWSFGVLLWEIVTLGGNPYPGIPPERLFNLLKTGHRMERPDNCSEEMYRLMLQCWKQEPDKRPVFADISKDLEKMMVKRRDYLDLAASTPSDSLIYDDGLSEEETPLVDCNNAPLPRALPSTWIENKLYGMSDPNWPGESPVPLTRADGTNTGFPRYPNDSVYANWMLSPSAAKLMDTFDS

[24] = target: Serine/threonine-protein kinase 16 (Homo sapiens) (UniProt O75716); experiment: Inhibition of STK16 at 10 uM
[25] = target: PI3-kinase p110-alpha/p85-alpha (Homo sapiens) (UniProt P27986+P42336); experiment: Inhibition of PIK3CA/PIK3R1 at 10 uM; type: protein-complex assay
[26] = target: Dual specificity tyrosine-phosphorylation-regulated kinase 1B (Homo sapiens) (UniProt Q9Y463); experiment: Inhibition of DYRK1B at 10 uM
[27] = target: Serine/threonine-protein kinase PAK 4 (Homo sapiens) (UniProt O96013); experiment: Inhibition of PAK4 at 10 uM
[28] = target: Glycogen synthase kinase-3 beta (Homo sapiens) (UniProt P49841); experiment: Inhibition of GSK3B at 10 uM
[29] = target: Insulin receptor (Homo sapiens) (UniProt P06213); experiment: Inhibition of INSR at 10 uM
[30] = target: Macrophage colony-stimulating factor 1 receptor (Homo sapiens) (UniProt P07333); experiment: Inhibition of CSF1R at 10 uM
[31] = target: Tyrosine-protein kinase JAK1 (Homo sapiens) (UniProt P23458); experiment: Inhibition of JAK1 at 10 uM
[32] = target: T1, Mitogen-activated protein kinase 10; experiment: Inhibition of MAPK10 at 10 uM
[33] = target: Serine/threonine-protein kinase PLK1 (Homo sapiens) (UniProt P53350); experiment: Inhibition of PLK1 at 10 uM
[34] = target: cAMP-dependent protein kinase catalytic subunit alpha (Homo sapiens) (UniProt P17612); experiment: Inhibition of PKACA at 10 uM
[35] = target: Serine/threonine-protein kinase PLK3 (Homo sapiens) (UniProt Q9H4B4); experiment: Inhibition of PLK3 at 10 uM
[36] = target: Rho-associated protein kinase 2 (Homo sapiens) (UniProt O75116); experiment: Inhibition of ROCK2 at 10 uM
[37] = target: Protein kinase C beta type (Homo sapiens) (UniProt P05771); experiment: Inhibition of PRKCB1 at 10 uM
[38] = target: Tyrosine-protein kinase ABL1 (Homo sapiens) (UniProt P00519); experiment: Inhibition of ABL1 at 10 uM
Sequence of Tyrosine-protein kinase ABL1 (Homo sapiens) (P00519 whole entry): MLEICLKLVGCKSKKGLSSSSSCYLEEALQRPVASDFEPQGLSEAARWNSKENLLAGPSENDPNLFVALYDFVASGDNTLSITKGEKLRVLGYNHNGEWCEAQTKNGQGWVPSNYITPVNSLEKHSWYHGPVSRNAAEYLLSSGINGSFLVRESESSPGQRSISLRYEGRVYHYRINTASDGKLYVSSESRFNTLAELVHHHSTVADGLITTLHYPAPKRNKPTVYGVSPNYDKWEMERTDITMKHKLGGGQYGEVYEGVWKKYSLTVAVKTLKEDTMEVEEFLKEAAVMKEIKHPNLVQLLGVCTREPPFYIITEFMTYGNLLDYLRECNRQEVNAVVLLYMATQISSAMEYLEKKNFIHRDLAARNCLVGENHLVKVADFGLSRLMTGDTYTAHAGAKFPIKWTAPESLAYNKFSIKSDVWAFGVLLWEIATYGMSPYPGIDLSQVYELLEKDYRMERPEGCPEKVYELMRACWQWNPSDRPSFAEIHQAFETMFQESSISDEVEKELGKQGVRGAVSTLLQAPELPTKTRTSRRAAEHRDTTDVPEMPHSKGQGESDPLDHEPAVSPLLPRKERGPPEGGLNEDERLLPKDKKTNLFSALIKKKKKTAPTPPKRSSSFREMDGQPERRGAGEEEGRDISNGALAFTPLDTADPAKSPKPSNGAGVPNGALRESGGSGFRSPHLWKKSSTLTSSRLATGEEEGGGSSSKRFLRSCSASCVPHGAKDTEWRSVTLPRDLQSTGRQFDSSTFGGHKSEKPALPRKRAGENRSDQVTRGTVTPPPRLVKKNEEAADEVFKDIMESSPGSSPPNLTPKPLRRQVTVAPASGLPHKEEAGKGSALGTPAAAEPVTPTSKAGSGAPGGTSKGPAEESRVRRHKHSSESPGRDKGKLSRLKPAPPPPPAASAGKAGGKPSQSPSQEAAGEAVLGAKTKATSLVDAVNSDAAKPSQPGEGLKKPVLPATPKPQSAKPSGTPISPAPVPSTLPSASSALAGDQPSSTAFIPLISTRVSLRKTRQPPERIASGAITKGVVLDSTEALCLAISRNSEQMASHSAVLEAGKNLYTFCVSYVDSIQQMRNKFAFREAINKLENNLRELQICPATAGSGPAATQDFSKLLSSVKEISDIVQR

[39] = target: Protein-tyrosine kinase 2-beta (Homo sapiens) (UniProt Q14289); experiment: Inhibition of PTK2B at 10 uM
Sequence of Protein-tyrosine kinase 2-beta (Homo sapiens) (Q14289 whole entry, looked up): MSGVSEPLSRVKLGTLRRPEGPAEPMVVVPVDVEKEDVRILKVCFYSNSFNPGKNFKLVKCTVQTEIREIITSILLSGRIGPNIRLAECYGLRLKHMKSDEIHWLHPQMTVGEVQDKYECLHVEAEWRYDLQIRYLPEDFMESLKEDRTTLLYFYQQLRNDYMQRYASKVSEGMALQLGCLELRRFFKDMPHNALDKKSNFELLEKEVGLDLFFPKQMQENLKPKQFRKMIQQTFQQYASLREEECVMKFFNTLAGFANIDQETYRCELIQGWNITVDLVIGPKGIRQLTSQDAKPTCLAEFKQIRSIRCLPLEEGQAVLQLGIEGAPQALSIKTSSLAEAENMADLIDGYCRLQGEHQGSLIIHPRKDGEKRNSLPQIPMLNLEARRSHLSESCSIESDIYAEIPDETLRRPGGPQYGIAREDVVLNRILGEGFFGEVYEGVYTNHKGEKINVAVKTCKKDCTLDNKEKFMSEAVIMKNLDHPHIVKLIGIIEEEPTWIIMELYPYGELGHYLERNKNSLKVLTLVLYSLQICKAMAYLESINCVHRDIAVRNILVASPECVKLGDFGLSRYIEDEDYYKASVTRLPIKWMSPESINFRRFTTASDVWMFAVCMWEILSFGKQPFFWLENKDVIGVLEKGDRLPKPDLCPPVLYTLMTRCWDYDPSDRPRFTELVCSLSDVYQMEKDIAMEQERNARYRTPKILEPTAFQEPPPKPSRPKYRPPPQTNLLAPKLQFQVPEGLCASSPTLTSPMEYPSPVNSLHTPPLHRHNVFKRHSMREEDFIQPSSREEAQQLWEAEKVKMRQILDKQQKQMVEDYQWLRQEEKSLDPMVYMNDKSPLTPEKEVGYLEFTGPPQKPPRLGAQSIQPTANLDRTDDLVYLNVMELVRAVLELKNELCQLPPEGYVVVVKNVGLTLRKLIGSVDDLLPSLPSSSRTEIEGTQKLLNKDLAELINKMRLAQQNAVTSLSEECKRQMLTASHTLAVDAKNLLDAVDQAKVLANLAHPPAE

[40] = target: Serine/threonine-protein kinase 3 (Homo sapiens) (UniProt Q13188); experiment: Inhibition of STK3 at 10 uM
[41] = target: Leucine-rich repeat serine/threonine-protein kinase 2 (Homo sapiens) (UniProt Q5S007); experiment: Inhibition of LRRK2 at 10 uM
[42] = target: RAF proto-oncogene serine/threonine-protein kinase (Homo sapiens) (UniProt P04049); experiment: Inhibition of RAF1 at 10 uM
[43] = target: Receptor-type tyrosine-protein kinase FLT3 (Homo sapiens) (UniProt P36888); experiment: Inhibition of FLT3 at 10 uM
[44] = target: Serine/threonine-protein kinase MARK2 (Homo sapiens) (UniProt Q7KZI7); experiment: Inhibition of MARK2 at 10 uM
[45] = target: Calcium/calmodulin-dependent protein kinase type II subunit alpha (Homo sapiens) (UniProt Q9UQM7); experiment: Inhibition of CAMK2A at 10 uM
[46] = target: Mitogen-activated protein kinase 1 (Homo sapiens) (UniProt P28482); experiment: Inhibition of MAPK1 at 10 uM
[47] = target: Platelet-derived growth factor receptor alpha (Homo sapiens) (UniProt P16234); experiment: Inhibition of PDGFRA at 10 uM
[48] = target: RAC-alpha serine/threonine-protein kinase (Homo sapiens) (UniProt P31749); experiment: Inhibition of AKT1 at 10 uM

Structure (SMILES): c1ccc2cc(-c3nnnn3-c3ccncc3)ccc2c1
remaining at 0.5 h [1]: 16%
remaining at 0.5 h [2]: 0%
IC50 [6]: > 50 µM
IC50 [7]: > 50 µM
IC50 [9]: > 50 µM

Structure (SMILES): N/N=c1\[nH]nc(-c2ccncc2)n1-c1ccc2ccccc2c1
IC50 [6]: 14.9 µM
IC50 [7]: 34 µM
solubility [8]: 65 µM (≈ 19.7 µg/mL)
IC50 [9]: > 50 µM

Structure (SMILES): c1ccc2cc(-c3[nH]ncc3-c3ccncc3)ccc2c1
Ratio IC50 [10]: 20

Structure (SMILES): c1ccc2cc(-n3nnnc3-c3ccncc3)ccc2c1
IC50 [6]: 49.1 µM
IC50 [7]: > 50 µM
solubility [8]: 15 µM (≈ 4.1 µg/mL)
IC50 [9]: > 50 µM

Structure (SMILES): c1ccc2cc(-c3nn[nH]c3-c3ccncc3)ccc2c1
Ratio IC50 [10]: 20

Structure (SMILES): FC(F)(F)c1nnc(-c2ccncc2)n1-c1ccc2ccccc2c1
IC50 [6]: > 50 µM
IC50 [7]: > 50 µM
solubility [8]: 15 µM (≈ 5.1 µg/mL)
IC50 [9]: > 50 µM

Structure (SMILES): S=c1[nH]nc(-c2ccnc(Br)c2)n1-c1ccc2ccccc2c1
IC50 [6]: > 50 µM
IC50 [7]: > 50 µM
solubility [8]: 35 µM (≈ 13.4 µg/mL)
IC50 [9]: > 50 µM

Structure (SMILES): S=c1[nH]nc(-c2ccncc2)n1-c1cnc2ccccc2c1
IC50 [6]: > 50 µM
IC50 [7]: > 50 µM
solubility [8]: 100 µM (≈ 30.5 µg/mL)
IC50 [9]: > 50 µM

The next lines start with the values.

remaining at 0.5 h [1]: 100%
remaining at 0.5 h [2]: 76%
remaining at 1 h [3]: 87%
remaining at 1 h [4]: 100%
Papp A→B at 2 h, 5 µM [5]: 30.6 ×10⁻⁶ cm/s
IC50 [6]: 4.48 µM
IC50 [7]: 19 µM
solubility [8]: 35 µM (≈ 9.53 µg/mL)
IC50 [9]: > 50 µM
Structure (SMILES): c1ccc2cc(-n3cnnc3-c3ccncc3)ccc2c1

remaining at 0.5 h [1]: 52%
remaining at 0.5 h [2]: 1%
remaining at 1 h [3]: 100%
remaining at 1 h [4]: 73%
Papp A→B at 2 h, 5 µM [5]: 16.9 ×10⁻⁶ cm/s
IC50 [6]: 0.245 µM
Ratio [11]: 1.14
IC50 [7]: 0.864 µM
IC50 [9]: 7.15 µM
Structure (SMILES): c1ccc2cc(-c3n[nH]cc3-c3ccncc3)ccc2c1

IC50 [6]: 1.03 µM
IC50 [7]: 0.504 µM
solubility [8]: 100 µM (≈ 31.9 µg/mL)
IC50 [9]: 24.3 µM
Structure (SMILES): Nc1cc(-c2n[nH]c(=S)n2-c2ccc3ccccc3c2)ccn1

inhibition [12]: 5%
inhibition [13]: 39%
remaining at 0.5 h [1]: 100%
inhibition [14]: 0%
inhibition [15]: 26%
inhibition [16]: 0%
inhibition [17]: 4%
inhibition [18]: 73%
inhibition [19]: 19%
inhibition [20]: 12%
inhibition [21]: 0%
inhibition [22]: 3%
inhibition [23]: 0%
remaining at 0.5 h [2]: 100%
remaining at 1 h [3]: 1%
inhibition [24]: 0%
inhibition [25]: 42%
remaining at 1 h [4]: 8%
inhibition [26]: 16%
inhibition [27]: 8%
inhibition [28]: 28%
inhibition [29]: 5%
inhibition [30]: 46%
inhibition [31]: 0%
inhibition [32]: 44%
Ratio IC50 [10]: > 10
inhibition [33]: 22%
inhibition [34]: 93%
inhibition [35]: 94%
IC50 [6]: 0.559 µM
inhibition [36]: 25%
inhibition [37]: 25%
inhibition [38]: 8%
inhibition [39]: 1%
inhibition [40]: 0%
inhibition [41]: 13%
inhibition [42]: 45%
Ratio [11]: 1.12
IC50 [7]: 2.98 µM
inhibition [43]: 41%
solubility [8]: 100 µM (≈ 30.4 µg/mL)
inhibition [44]: 1%
IC50 [9]: 12.5 µM
inhibition [45]: 49%
inhibition [46]: 2%
inhibition [47]: 11%
inhibition [48]: 1%
Structure (SMILES): S=c1[nH]nc(-c2ccncc2)n1-c1ccc2ccccc2c1

remaining at 0.5 h [1]: 12%
remaining at 0.5 h [2]: 0%
remaining at 1 h [3]: 90%
remaining at 1 h [4]: 78%
Papp A→B at 2 h, 5 µM [5]: 37.9 ×10⁻⁶ cm/s
IC50 [6]: 4.81 µM
IC50 [7]: 18.6 µM
IC50 [9]: > 50 µM
Structure (SMILES): c1ccc2cc(-c3cnnn3-c3ccncc3)ccc2c1

remaining at 0.5 h [1]: 2%
remaining at 0.5 h [2]: 0%
IC50 [6]: 2.46 µM
IC50 [7]: 9.31 µM
IC50 [9]: 41.9 µM
Structure (SMILES): c1ccc2cc(-c3ccnn3-c3ccncc3)ccc2c1
